From ChEMBL document CHEMBL1156853, “Structure-function relationships and crystal structures of the vitamin D receptor bound 2 alpha-methyl-(20S,23S)- and 2 alpha-methyl-(20S,23R)-epoxymethano-1 alpha,25-dihydroxyvitamin D3” (J Med Chem, 2010)
Activity calls are given as the source filed them. No cut-off for these calls is given here.

Key:
[1] = tested on: HL-60; assay: Antiproliferative activity against human HL60 cells at 0.1 nM after 96 hrs; assay type: functional, cell-based
Procedure, shortened: (§1)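 HL60 cells grown in RPMI with 10% fetal calf serum at 37 °C without CO2. Plated at 4 × 10^5 cells/mL and exposed 96 h to various ligand concentrations, with 0.7% ethanol as control. Cells then counted; mean ± SEM.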

[2] = tested on: HL-60; assay: Induction of cell differentiation in human HL60 cells assessed as CD11c and CD14 expression at 0.1 nM after 96 hrs relative to untreated control; assay type: functional
Procedure, shortened: (§2)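 HL60 cells plated at 4 × 10^5 cells/mL in RPMI/10% FCS at 37 °C and treated 96 h, with 0.7% ethanol control. Stained with PE-anti-CD11c and FITC-anti-CD14, and Topro-3 added to exclude dead cells. Flow cytometry counted the CD11c/CD14 double-positive subpopulation. Representative of three experiments.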

[3] = biological target: T1, Vitamin D3 receptor (Homo sapiens) (UniProt P11473); assay: Agonist activity at GAL4 tagged human VDR ligand binding domain expressed in MCF7 cells assessed as receptor transactivation at 5 nM by luciferase reporter gene assay relative to 1-alpha,25(OH)(2)D(3); assay type: cell-based
T1 sequence (whole entry): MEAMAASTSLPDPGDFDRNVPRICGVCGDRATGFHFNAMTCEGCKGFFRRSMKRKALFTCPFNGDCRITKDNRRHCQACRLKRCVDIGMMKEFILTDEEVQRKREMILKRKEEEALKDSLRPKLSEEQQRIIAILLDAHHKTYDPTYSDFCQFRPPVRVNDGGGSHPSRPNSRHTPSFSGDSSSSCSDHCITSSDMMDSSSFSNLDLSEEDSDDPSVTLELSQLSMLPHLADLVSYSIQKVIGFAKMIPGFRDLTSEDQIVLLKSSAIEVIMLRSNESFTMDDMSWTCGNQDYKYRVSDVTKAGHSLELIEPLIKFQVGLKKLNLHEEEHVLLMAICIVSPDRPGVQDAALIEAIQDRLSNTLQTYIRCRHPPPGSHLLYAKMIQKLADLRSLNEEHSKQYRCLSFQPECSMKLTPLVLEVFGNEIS
Procedure, shortened: (§3)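 Gal4 DBD fused to human VDR LBD (90-427). MCF-7 cells seeded at 10^5 per well and grown overnight in phenol red-free DMEM with 10% charcoal-treated FCS and insulin. Transfected (jetPEI) with Gal4-VDR, ptk-LUC reporter and β-galactosidase plasmid. Ligand or solvent added 10 h later in phenol red-free DMEM/10% FCS. Luciferase read 24 h after stimulation and normalized to β-galactosidase. Triplicates, at least three experiments.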

[4] = biological target: T1, Vitamin D3 receptor (Homo sapiens); assay: Binding affinity to human VDR ligand binding domain assessed as SRC1 peptide binding dissociation constant by fluorescence anisotrophy relative to 1-alpha,25(OH)(2)D(3)
Procedure, shortened: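 Steady-state fluorescence anisotropy at 20 °C. Kd obtained from anisotropy values of free peptide, peptide at each protein concentration and plateau. Representative of three experiments.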

[5] = tested on: Mus musculus; assay: Toxicity in C57BL/6J mouse assessed as increase in serum calcium level at 0.1 ug/kg, ip administered every 2 days for 3 weeks; assay type: organism-based; conditions: in vivo, 0.0001 mg/kg
Procedure, shortened: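 Male C57BL/6J mice, 6-7 weeks old, 6-7 per group. Ligand in sesame oil given ip at 0.1 μg/kg every second day for 3 weeks; vehicle controls received sesame oil. Serum calcium measured weekly after a 3 h fast, by clinical analyzer kit. Mean ± SEM.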

[6] = biological target: T1, Vitamin D3 receptor (Homo sapiens); assay: Agonist activity at GAL4 tagged human VDR ligand binding domain expressed in MCF7 cells assessed as receptor transactivation at 0.1 nM by luciferase reporter gene assay relative to (20S,23S)-epoxymethano-1 alpha,25-dihydroxyvitamin D(3); assay type: cell-based; procedure, shortened: as §3
[7] = biological target: T1, Vitamin D3 receptor (Homo sapiens); assay: Agonist activity at GAL4 tagged human VDR ligand binding domain expressed in MCF7 cells assessed as receptor transactivation at 0.1 nM by luciferase reporter gene assay relative to 1-alpha,25(OH)(2)D(3); assay type: cell-based; procedure, shortened: as §3
[8] = tested on: HL-60; assay: Induction of cell differentiation in human HL60 cells assessed as CD11c and CD14 expression after 96 hrs; assay type: functional, cell-based; procedure, shortened: as §2
[9] = tested on: HL-60; assay: Antiproliferative activity against human HL60 cells after 96 hrs; assay type: functional, cell-based; procedure, shortened: as §1
[10] = biological target: T1, Vitamin D3 receptor (Homo sapiens); assay: Agonist activity at GAL4 tagged human VDR ligand binding domain expressed in MCF7 cells assessed as receptor transactivation at 5 nM by luciferase reporter gene assay relative to 2alpha-methyl-(20S,23S)-epoxymethano-1 alpha,25-dihydroxyvitamin D(3); assay type: cell-based; procedure, shortened: as §3
[11] = biological target: T1, Vitamin D3 receptor (Homo sapiens); assay: Agonist activity at GAL4 tagged human VDR ligand binding domain expressed in MCF7 cells assessed as receptor transactivation at 1 nM by luciferase reporter gene assay relative to 2alpha-methyl-(20S,23S)-epoxymethano-1 alpha,25-dihydroxyvitamin D(3); assay type: cell-based; procedure, shortened: as §3
[12] = biological target: T1, Vitamin D3 receptor (Homo sapiens); assay: Agonist activity at GAL4 tagged human VDR ligand binding domain expressed in MCF7 cells assessed as receptor transactivation at 0.1 nM by luciferase reporter gene assay relative to 2alpha-methyl-(20S,23S)-epoxymethano-1 alpha,25-dihydroxyvitamin D(3); assay type: cell-based; procedure, shortened: as §3

SMILES	Activity [3]	fold change (FC) [4]	fold change (FC) [6]	fold change (FC) [7]	Activity [10]	Activity [11]	Activity [12]	Activity [1]	Activity [2]	fold change (FC) [2]	Activity [5]	Activity [8]	Activity [9]
C=C1/C(=C\C=C2/CCC[C@]3(C)[C@@H]([C@H](C)CCCC(C)(C)O)CC[C@@H]23)C[C@@H](O)C[C@@H]1O								inactive	inactive				
C=C1/C(=C\C=C2/CCC[C@]3(C)[C@@H]([C@@H]4C[C@@H](CC(C)(C)O)CO4)CC[C@@H]23)C[C@@H](O)C[C@@H]1O		0.9			73%	42%	26%	inactive	inactive		Toxic		
C=C1/C(=C\C=C2/CCC[C@]3(C)[C@@H]([C@@H]4C[C@H](CC(C)(C)O)CO4)CC[C@@H]23)C[C@@H](O)C[C@@H]1O		1.7						inactive	inactive			Dose-dependent effect	Dose-dependent effect

Second part, led by results:

Activity [3]	fold change (FC) [4]	fold change (FC) [6]	fold change (FC) [7]	Activity [10]	Activity [11]	Activity [12]	SMILES	Activity [1]	Activity [2]	fold change (FC) [2]	Activity [5]	Activity [8]	Activity [9]
Active	1.3	3.8	13				C=C1/C(=C\C=C2/CCC[C@]3(C)[C@@H]([C@@H]4C[C@@H](CC(C)(C)O)CO4)CC[C@@H]23)C[C@@H](O)[C@H](C)[C@@H]1O	Active	Active	10	Toxic		
	3.2						C=C1/C(=C\C=C2/CCC[C@]3(C)[C@@H]([C@@H]4C[C@H](CC(C)(C)O)CO4)CC[C@@H]23)C[C@@H](O)[C@H](C)[C@@H]1O	inactive	inactive		Non-toxic	Dose-dependent effect	Dose-dependent effect
